Sampled rows, rich in hits. Any-hit rate of the full collection: about 3.4%.
Runt-SMMHC FRET = inhibitors of RUNX1 Runt–CBFb-SMMHC binding, primary screen, biochemical, FRET, Cerulean-Runt, Venus-CBFb-SMMHC, uHTS | AID 1434, 2008 | inhibition, % at 20 µM | Cerulean-Runt/Venus-CBFb-SMMHC FRET ratio 530/480, 1 h | 220,000 tested, 0.74% active;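 active = mean inhibition across duplicate retests at 20 µM reaching about 50%, limit read from the data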;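 note: 0% = DMSO wells and 100% = wells with excess untagged CBFb-SMMHC; inhibitors lower the FRET ratio by blocking Runt binding to CBFb-SMMHC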
PHOSPHO1 block = PubChem AID 1565. Phosphoethanolamine/phosphocholine phosphatase (Homo sapiens), Q8TCT1. recombinant PHOSPHO1, absorbance phosphatase assay. inhibition, % at 13.3 µM. 290,000 tested, 1.1% active; in the data active = inhibition above about 60%
RanGTP-Impb inh = inhibitors of RanGTP-importin-beta interaction, primary screen, biochemical, FRET, CFP-Ran, YFP-importin-beta, homogeneous; Ran GTPase (GTP-bound) - importin-beta complex; cell-free CFP-Ran/YFP-importin-beta FRET ratio; inhibition, % (no concentration beside the values); 300,000 tested, 1.1% active; AID 2216, 2009;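 active = more than half of the replicate wells show a fall in the fluorescence ratio signal beyond about 16%, limit read from the data, passing the limit was not always enough; inconclusive = exactly half of the replicate wells pass the set limit; inactive = fewer than half of replicates pass the limit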;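 note: 0% = DMSO wells and 100% = Ran loaded with GDP instead of GTP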
Runt-CBFb FRET = inhibitors of RUNX1 Runt–CBFb binding, primary screen, biochemical, FRET, Cerulean-Runt, Venus-CBFb, uHTS; AID 1496, 2009; Cerulean-Runt/Venus-CBFb FRET ratio 530/480, 1 h; inhibition, % at 20 µM; 220,000 tested, 0.46% active; Runt-related transcription factor 1 (Homo sapiens) + Core-binding factor subunit beta …;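 active = inhibition over about 50% at 20 µM in the single-dose screen, limit read from the data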;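 note: 0% = DMSO wells and 100% = excess unlabeled CBFb competitor control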
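Reagent – Venus-CBFb binding partner, 100 nM · Assay system – Cerulean-tagged RUNX1 Runt domain (FRET donor) fusion protein · Input – 100 nM per protein · Incubation – two 1 h room-temperature incubations shielded from light · Measured by – FRET fluorescence · Medium – Tris buffer pH 7.5 with salts and BSA · Benchmarks – unlabeled CBFb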
Wee1 degr inh = Wee1 degradation inhibitors, primary screen, cell-based, HeLa, Wee1K328M-luciferase, luminescence. Wee1-like protein kinase (Homo sapiens), P30291. reporter increase, % at 5 µM. 220,000 tested, 1.2% active. HeLa Luc-Wee1K328M stability; 100% = proteasome inhibitor MG132 effect;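 active = activation above the mean of all tested compounds plus 3 SD, set per screening run, cut at about 8.8% in these data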;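 note: cells exposed to compound for 20 h before luminescence read; 0% = DMSO alone and 100% = MG132 at 30 µM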
Target sequence (P30291 whole entry K328M): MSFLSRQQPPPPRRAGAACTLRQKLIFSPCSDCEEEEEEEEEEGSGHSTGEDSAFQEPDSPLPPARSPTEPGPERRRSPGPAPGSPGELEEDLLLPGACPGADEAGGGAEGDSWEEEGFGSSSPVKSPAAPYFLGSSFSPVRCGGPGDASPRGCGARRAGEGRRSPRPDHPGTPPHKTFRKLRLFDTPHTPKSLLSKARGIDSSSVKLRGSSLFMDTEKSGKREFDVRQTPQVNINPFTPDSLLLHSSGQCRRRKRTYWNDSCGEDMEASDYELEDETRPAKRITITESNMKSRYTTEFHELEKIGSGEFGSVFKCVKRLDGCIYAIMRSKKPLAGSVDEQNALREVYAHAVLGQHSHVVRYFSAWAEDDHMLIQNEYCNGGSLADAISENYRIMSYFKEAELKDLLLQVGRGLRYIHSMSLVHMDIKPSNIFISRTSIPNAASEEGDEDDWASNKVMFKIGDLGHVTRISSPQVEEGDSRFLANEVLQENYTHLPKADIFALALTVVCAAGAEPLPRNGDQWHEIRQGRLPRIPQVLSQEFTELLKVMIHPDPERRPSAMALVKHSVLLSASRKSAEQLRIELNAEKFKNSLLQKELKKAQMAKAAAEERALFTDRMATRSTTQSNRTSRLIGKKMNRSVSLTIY
HMGR II inh = inhibitors of E. faecalis class II HMGR, primary screen, biochemical, Enterococcus faecalis; HMG-CoA reductase (Enterococcus faecalis, mvaE); purified E. faecalis HMGR, NADPH absorbance 340 nm kinetic; inhibition, % at 10 µM; 190,000 tested, 0.41% active; AID 1066, 2008;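 active = inhibition above a set limit, the median over all tested compounds plus 3 SD, cut at about 9.5% in these data; inconclusive = no clear call, values can overlap the other calls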;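 note: enzyme runs in reverse so mevalonate oxidation gives rising NADPH absorbance; 0% = complete reaction with DMSO and 100% = background rate lacking mevalonate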
Wee1 degr conf = Wee1 degradation inhibitors, confirmation, cell-based, HeLa, Wee1K328M-luciferase, luminescence, triplicate; AID 1410, 2008; activation, % at 5 µM; 1,100 tested, 4% active; HeLa Luc-Wee1K328M degradation; vehicle 0%, proteasome-blocked wells 100%; shares compounds with Wee1 degr inh; in the data active = activation above about 8.9%
* = called active by the depositor; ? = inconclusive; . = no result given.

SMILES	Runt-SMMHC FRET	PHOSPHO1 block	RanGTP-Impb inh	Runt-CBFb FRET	Wee1 degr inh	HMGR II inh	Wee1 degr conf
CCOc1ccc(-c2cc(C(=O)N3CCN(C)CC3)c3ccccc3n2)cc1	-4	-48	0	2	17*	-4	1
O=C(NCC(=O)N1CCN(c2ccccc2)CC1)c1ccccc1	.	37	-4	.	.	.	.
CCOC(=O)N1CCN(C(=O)c2cc(-c3ccc(OCC)cc3)nc3ccccc23)CC1	5	8	-6	-3	12*	-5	22*
O=C(NC(=S)N(CCO)Cc1ccccc1)c1cc(Br)ccc1Cl	0	-27	2	1	11*	5	-1
COc1ccc(CCNC(=O)CSc2nnc3ccc(-c4ccccn4)nn23)cc1	.	.	0	.	.	.	.
Cc1ccc(NC(=O)c2scc3c2CCCC3)cc1	0	-5	3	-1	12*	-4	-2
Cc1cc(C)c(C(=O)CSc2nc(C)cc(C)c2C(N)=O)c(C)c1	2	4	-2	-1	-2	-9	.
Cc1[nH][nH]c(=O)c1C(c1ccc([N+](=O)[O-])cc1)c1c(C)[nH][nH]c1=O	-4	27	1	7	11*	.	0
CCCc1ccc(C(=O)Cn2nc(C(=O)O)c3ccccc3c2=O)cc1	3	37	-3	-4	11*	-3	2
COC(CNC(=O)c1ccc2nc(-c3cccs3)c(-c3cccs3)nc2c1)OC	16	-1	43*	21	12*	-5	5
Cc1cc(C(=O)COC(=O)c2ccc(Cl)c(S(N)(=O)=O)c2)c(C)n1C1CC1	.	.	-2	.	.	.	.
CCOc1ccc2nc(SCC(=O)N3c4ccccc4Sc4ccccc43)c(C#N)cc2c1	-7	-16	?	-1	-2	-6	.
Cc1ccc(C)c(S(=O)(=O)N2CCN(CC(=O)Nc3sccc3C#N)CC2)c1	-2	3	-2	2	14*	-11	2
CSc1ccccc1-c1n[nH]c(=S)o1	6	45	3	8	4	-4	.
CCOc1ccc(N2C(=O)CC(Sc3nnnn3-c3ccccc3)C2=O)cc1 (centres undefined)	23	6	?	34	14*	-4	-1
O=C(Nc1ccc2sccc2c1)c1cccc(N2C(=O)CCC2=O)c1	-2	13	1	0	15*	-6	4
Cc1nn(C)cc1S(=O)(=O)NCc1ccc2c(c1)OCO2	.	8	-5	.	.	.	.
NC(=O)[C@@H]1CCCN1Cc1nc(-c2cccs2)no1	0	31	-2	1	11*	1	-1
Cc1ccc(NC(=O)c2cc3c(s2)CCCC3)cc1	0	11	-3	1	16*	-2	2
CCC(C)c1ccc(N(CC(=O)NC(C)(C)C)C(=O)CNC(=O)c2cccs2)cc1 (centres undefined)	.	2	-2	.	.	.	.
CN(Cc1ccccc1F)c1nc(-c2cccs2)nc2ccccc12	-4	0	-1	-2	14*	-3	4
CS(=O)(=O)N(CCCC(=O)N1CCCCCC1)c1cccc(Cl)c1	.	52	4	.	.	.	.
Cc1cc(Cl)n2c(nc3ccccc32)c1C#N	-17	24	?	1	0	-3	.
COCCCN1C(=O)c2ccc(C(=O)Nc3ccc(OC)cc3)cc2C1=O	0	6	3	3	1	-1	.
CCn1c(N2CCN(S(=O)(=O)c3ccc(Cl)cc3)CC2)nc2ccccc21	2	-3	0	1	26*	0	0
SMILES	Runt-SMMHC FRET	PHOSPHO1 block	RanGTP-Impb inh	Runt-CBFb FRET	Wee1 degr inh	HMGR II inh	Wee1 degr conf
COc1cc(OC)cc(C(=O)NC2CCSC2=O)c1 (centres undefined)	1	-10	3	-2	12*	5	0
CCCCCC(=O)Nc1nc(C)c(-c2csc(Nc3cc(OC)ccc3OC)n2)s1	0	50	-1	0	-3	-5	.
Cc1ccc2c(c1)N(CC(=O)NC1CCCC(C)C1C)C(=O)c1cccnc1O2 (centres undefined)	.	28	-3	.	.	.	.
O=C(Nc1nc2c(s1)CCCC2)c1cc2n(n1)C(C(F)(F)F)CC(C1CC1)N2 (centres undefined)	-1	14	1	-2	15*	-6	2
CC(=O)c1cc2c(C)cc(=O)oc2cc1O	51	3	4	32	-1	-1	.
COc1ccc(/C=N/NC(=O)c2nn(-c3ccccc3)c(=O)c3c(N)scc23)cc1	47	3	-2	12	0	0	.
Cc1ccc(OCC(=O)NCCNC(=O)c2cnccn2)cc1	.	36	3	.	.	.	.
CCN=C(NCC)SC1CC(=O)N(c2ccc(OCC)cc2)C1=O (centres undefined)	-1	44	2	1	16*	-2	6
Brc1cc2c(cc1Br)OCCOCCOCCOCCO2	0	30	1	-1	19*	-3	2
CCN(CC(=O)Nc1ccc(C(=O)OC)cc1)Cc1ccccc1	-4	29	7	1	4	-2	.
CCc1ccc(/C=N/NC(=O)c2ccccn2)cc1	-4	-12	2	1	-2	.	.
CCOC(=O)CSc1nnc(CNC(=O)c2ccccc2OC)n1-c1ccc(OC)cc1	-4	24	-1	-2	12*	-4	-4
C=CCn1c(SCC(=O)Nc2cc(NC(C)=O)ccc2OC)nnc1-c1ccccn1	2	-2	3	0	12*	0	1
O=c1cc(/C=C/c2ccccc2)oc2c1ccc1ccccc12	-4	-7	0	-2	11*	-5	7
N/C(=N\NC(=O)c1cccs1)c1cc2ccccc2oc1=O	2	2	?	3	1	-11	.
Cc1csc(NC(=O)NCC2CCCC(CNC(=O)Nc3nc(C)cs3)C2)n1 (centres undefined)	.	46	5	.	.	.	.
COC(=O)c1c(NC(=O)C(=O)N2CCCC2)sc2c1CC(C)(C)OC2	.	18	-3	.	.	.	.
COc1ccc2c(c1)c(CC(=O)Nc1cc(C)ccc1C)c(C)n2C(=O)c1ccc(Cl)cc1	10	-11	9	1	14*	2	2
CCOc1ccc(/C=N/NC(=O)Cc2cccs2)cc1	2	36	0	2	14*	.	0

Screens deposited in PubChem by several laboratories.
